Source: PubChem BioAssay
MsrA inhibitor: inhibitors of bovine MsrA. purified bovine MsrA, absorbance read-out. inhibition, % at 15.5 µM. 360,000 tested, 0.75% active
MsrA act: bovine methionine sulfoxide reductase A activation; 360,000 tested, 0.3% active; activation, % at 10.6 µM; purified bovine MsrA, absorbance read-out; AID 602163; in the data active = activation above about 7.5%
AHR act: activates the human aryl hydrocarbon receptor. activation, % at 5 µM. AHR-responsive luciferase reporter cells, luminescence. P35869. 320,000 tested, 2.5% active; in the data active = activation above about 47%
HTR2A ag: agonists of mouse serotonin 5-HT2A receptor (HTR2A); P35363; CHO-K1 mHTR2A beta-arrestin complementation, luminescence; percent of 30 µM serotonin response; activation, % at 7.6 µM; 360,000 tested, 0.66% active; AID 624169;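 active = activation above a run cutoff, the mean activation of all tested compounds plus 3 SD, cut at about 14% in these data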
Target sequence (P35363 whole entry, looked up): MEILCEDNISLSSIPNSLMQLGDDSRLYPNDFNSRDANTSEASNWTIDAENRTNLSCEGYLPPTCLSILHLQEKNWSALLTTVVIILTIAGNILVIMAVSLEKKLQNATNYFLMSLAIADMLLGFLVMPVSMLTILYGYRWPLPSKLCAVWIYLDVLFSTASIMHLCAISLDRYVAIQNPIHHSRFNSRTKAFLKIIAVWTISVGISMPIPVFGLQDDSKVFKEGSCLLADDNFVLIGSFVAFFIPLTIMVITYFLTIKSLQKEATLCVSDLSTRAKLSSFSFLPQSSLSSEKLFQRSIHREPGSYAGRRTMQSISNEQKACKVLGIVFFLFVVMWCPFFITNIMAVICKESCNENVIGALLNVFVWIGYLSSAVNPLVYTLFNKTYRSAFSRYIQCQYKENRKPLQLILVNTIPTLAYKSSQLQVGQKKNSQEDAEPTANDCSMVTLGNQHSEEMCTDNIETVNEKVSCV
AI-2 QS modul: Vibrio harveyi AI-2 quorum sensing modulation; Vibrio harveyi JMH597 AI-2 luminescence/OD600 ratio, 9 h; stronger effect = lower value; strain lacks LuxN and CqsS sensors; 0 = neutral-control median; activity change, % at 7.5 µM; 300,000 tested, 0.4% active; AID 2094; in the data active = activity change below about -75%, passing the limit was not always enough;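 note: luminescence divided by OD600 gain over 9 h not by final OD600 alone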
Tb MetRS inh: Trypanosoma brucei MetRS inhibition; inhibition, % at 11.9 µM; purified T. brucei MetRS, ATP depletion, Kinase-Glo luminescence; 360,000 tested, 0.4% active; AID 624268;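 active = inhibition above a per-plate cutoff of the control wells' mean inhibition plus 3 SD, cut at about 5.5% in these data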
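Material: parasite MetRS enzyme / Replication: singlicate, one well per compound / Signal: luminescence of leftover ATP / Schedule: 2 h aminoacylation at 25 °C after 15 min preincubation / Medium: HEPES-MgCl2-KCl buffer plus DTT, spermine, BSA, pyrophosphatase / Doses: 11.9 µM single point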
MsrA conf: bovine MsrA inhibition, confirmed. shares compounds with MsrA inhibitor. purified bovine MsrA, absorbance read-out. inhibition, % at 15.5 µM. 2,300 tested, 41% active. AID 651822;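 note: coupled to thioredoxin reductase with NADPH and selenocystamine and DMSO as substrate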
Large screens that a line does not name were inactive (follow-up assays come after a bar, where shown). Compounds with a hit are over-represented: about 4.4% of the library has one in this group of screens. Cut-off read from the data, not from the text of the source, unless noted: active = inhibition above about 4.5%; inactive = the rest.

Cc1ccc2nc(NC(=S)NC(=O)c3cccs3)sc2c1	none
c1ccc(-n2nnnc2-n2nnc3ccccc32)cc1	MsrA inhibitor 23 | MsrA conf 22
O=C(Cc1ccc(Cl)cc1)N1CCN(C(=O)c2ccco2)CC1	none
COc1cc(/C=N/NC(N)=O)cc([N+](=O)[O-])c1O	MsrA inhibitor 4.7 | MsrA conf inactive
O=C1CS/C(=N/N=C/c2cccs2)N1	MsrA inhibitor 6.4 | MsrA conf inactive
CCNC(=S)NN=C1c2ccccc2-c2ccccc21	none
O=C(O)CC1S/C(=N\N=C2\C(=O)Nc3ccccc32)N(c2ccc(O)cc2)C1=O (centres undefined)	MsrA inhibitor 5.9 | MsrA conf inactive
C[C@@H]1CN([C@@H](C)CO)S(=O)(=O)c2ccc(Br)cc2O[C@@H]1CN(C)S(=O)(=O)c1ccc(F)cc1	none (no result: MsrA act, AHR act, HTR2A ag, AI-2 QS modul, Tb MetRS inh)
CCCc1nc(SCc2ccccn2)c2c(=O)n(C)c(=O)n(C)c2n1	MsrA inhibitor 10.9 | MsrA conf 9.2
O=C(O)Cc1sc(Nc2ccccc2)nc1-c1cccs1	MsrA inhibitor 4.9 | MsrA conf inactive
CCCn1ncc2c(Nc3ccc(C)c(C)c3)ncnc21	none (no result: AI-2 QS modul)
C/C(=N\NC(=O)c1c[nH]c2ccccc12)c1ccccn1	none
C[C@@H]1CCCCO[C@@H](CN(C)C(=O)CCC(F)(F)F)[C@@H](C)CN([C@H](C)CO)C(=O)c2cc(NS(=O)(=O)c3cccs3)ccc2O1	none (no result: MsrA act, AHR act, HTR2A ag, AI-2 QS modul, Tb MetRS inh)
CCC(=O)N1c2ccc(S(=O)(=O)N3CCN(c4cc(C)ccc4C)CC3)cc2CC1C (centres undefined)	none
CC1CN(S(=O)(=O)c2cccc(C(=O)NCCc3ccc(S(N)(=O)=O)cc3)c2)CC(C)O1 (centres undefined)	none (no result: AI-2 QS modul)
COc1cc(/C=N/NC(=O)c2c(C)nnn2-c2nonc2N)ccc1O	MsrA inhibitor 5.0 | MsrA conf inactive
O=C(N/N=C/C=C/c1ccccc1)c1ccc(Br)cc1	none
CC(C)(C)c1ccc(OCCC(=O)Nc2ccc(N3CCOCC3)cc2N2CCOCC2)cc1	none
O=C(O)c1ccc(/C=C(\c2nc3ccccc3[nH]2)c2nc3ccccc3s2)cc1	MsrA inhibitor 5.4 | MsrA conf 5.3
CN1CCN(C2CN(Cc3cn(Cc4ccc(C(F)(F)F)cc4)nn3)S(=O)(=O)C2)CC1 (centres undefined)	none (no result: AHR act, AI-2 QS modul)
CCOC(=O)C1CCCN(C(=O)c2cnn3c(C(F)F)cc(-c4ccc(C)cc4)nc23)C1 (centres undefined)	MsrA inhibitor 29 | MsrA conf 23
O=c1[nH]nc(N/N=C/c2ccccc2OC(F)F)c(=O)[nH]1	MsrA inhibitor 5.0 | MsrA conf inactive
CCc1ccc(NC(=O)N2CCCCCC2)cc1	none
COc1cc(-c2c(C(=O)c3ccccc3)[nH]c(N)c2C(=O)NCCc2c[nH]c3ccccc23)ccc1F	none (no result: MsrA act, AHR act, HTR2A ag, AI-2 QS modul, Tb MetRS inh)
Cc1cc(C)nc(Nc2ncc(O)n2-c2ccc(Br)cc2)n1	MsrA inhibitor 8.1 | MsrA conf inactive
C1=CC2=NC34CCCCC3CC3=C(CCCC3)N4C2=CC1=NC1CCCCC1 (centres undefined)	none (no result: MsrA inhibitor)
CCOCCCNC(=O)c1cn(CC)c2ccc(S(=O)(=O)N3CCOCC3)cc2c1=O	none
O=[N+]([O-])c1cc(/C=N/n2cnnc2)ccc1N1CCCC1	MsrA inhibitor 7.7 | MsrA conf 5.1
CS(=O)(=O)Nc1ccc(C2=NN(C(=O)c3ccccc3)C(c3cccs3)C2)cc1 (centres undefined)	MsrA inhibitor 4.8 | MsrA conf inactive
Cc1ccc(NC2=C/C(=N/S(=O)(=O)c3cccs3)c3ccccc3C2=O)cc1	MsrA inhibitor 14 | MsrA conf 24
N#C/C(=C/c1ccc(CNS(=O)(=O)c2ccccc2)o1)C(=O)NCc1ccccc1	MsrA inhibitor 4.8 | MsrA conf inactive
O=C(N/N=C/c1cnc2ccccc2n1)c1cccc(F)c1	MsrA inhibitor 5.8 | MsrA conf inactive
CCN(CCC#N)c1ccc(/C=N/Nc2nc(C)cc(=O)[nH]2)c(C)c1	MsrA inhibitor 6.0 | MsrA conf 4.7
COC(=O)[C@]12C[C@H](CC(=O)N3CCC(c4ccccc4)CC3)C(=O)N(CCc3ccc(OC)c(OC)c3)C1=C[C@H](C(C)(C)C)O[C@@H]2C	none (no result: MsrA act, AHR act, HTR2A ag, AI-2 QS modul, Tb MetRS inh)
N#Cc1ccc(-c2nnnn2-c2ccc3c(c2)OCO3)cc1	none
O=C(N/N=C/c1ccc2c(c1)OCO2)c1ccc2c(c1)OCCO2	MsrA inhibitor 4.9 | MsrA conf inactive
CCOC(=O)c1cnc2c(-c3ccccc3)cnn2c1C	none
CC(=O)c1ccc(COC(=O)c2cc3ccccc3oc2=O)cc1	MsrA inhibitor 8.3 | MsrA conf inactive
COC(=O)C1=C(C)N(CC(C)C)C(=S)NC1c1cccc(OC)c1 (centres undefined)	none (no result: MsrA act, AHR act, HTR2A ag, AI-2 QS modul, Tb MetRS inh)
CCOc1ccc(Br)cc1S(=O)(=O)NCC(c1ccc(OC)cc1)N1CCOCC1 (centres undefined)	none (no result: AHR act, AI-2 QS modul)
Cc1cc(C)nc(Nc2ncc(O)n2-c2ccc(C)c(C)c2)n1	MsrA inhibitor 8.0 | MsrA conf 6.6
C/C(=N\Nc1ccc(S(N)(=O)=O)cc1[N+](=O)[O-])c1ccccc1O	MsrA inhibitor 9.9 | MsrA conf 4.7
CCCCn1cnc2c(Sc3c([N+](=O)[O-])ncn3C)nc(N)nc21	MsrA inhibitor 5.2 (no result: AHR act, AI-2 QS modul) | MsrA conf inactive
CN1/C(=C\C=Nc2cc(S(=O)(=O)N3CCOCC3)ccc2N2CCOCC2)C(C)(C)c2ccccc21	MsrA inhibitor 7.6 | MsrA conf inactive
Cc1ccc(S(=O)(=O)NCc2nc(-c3ccccc3)no2)cc1	none
O=C1NC[C@@H](CCCCN2C[C@H](Cc3ccc(O)cc3)N(CCc3ccccc3)C(=O)C2=O)N(CCc2ccccc2)C1=O	none (no result: AHR act, AI-2 QS modul)
Cc1c(C(=O)O)cccc1-c1ccc(/C=N/n2cnnc2)o1	MsrA inhibitor 6.5 | MsrA conf 4.7
C#Cc1cccc(Nc2nc(NCc3ccccc3OC)nc3ccsc23)c1	MsrA inhibitor 17.7 (no result: AHR act, AI-2 QS modul) | MsrA conf 11.1
Cc1ccn2c(C(=O)N/N=C\c3ccc4c(c3)OCO4)c(C)nc2c1	MsrA inhibitor 7.3 | MsrA conf 5.5
CC(C)Cn1c(N)c(C(=O)COC(=O)c2cccn2C)c(=O)n(C)c1=O	none (no result: AI-2 QS modul)
COc1ccccc1CCC(=O)Nc1cccc(S(=O)(=O)N2CCOCC2)c1	none
FC(F)(F)c1cc(Oc2ccc(Cl)cc2)nc(-c2ccccn2)n1	none
Cc1nc2nc(-c3cccs3)[nH]c2cc1Br	MsrA inhibitor 7.0, AHR act 58 | MsrA conf inactive
O=C(O)c1ccc(/C=C/c2ccc3cccc(O)c3n2)cc1	MsrA inhibitor 5.6 (no result: AHR act) | MsrA conf 5.3
C[C@H]1c2cccc(O)c2C(=O)C2C(=O)C3(O)C(=O)C(C(N)=O)C(=O)[C@@H](N(C)C)[C@@H]3[C@@H](O)[C@@H]21 (some centres undefined)	none (no result: AI-2 QS modul)
COc1ccc(/C=N/NC(=O)CCn2nnc3ccccc32)cc1	none
